In one data set the test system is Hepatitis C virus. Briefly: Antiviral activity against chimeric HCV FL-J6/JFH/JC1 infected in human Huh7.5 cells assessed as reduction of intracellular viral RNA level after 72 hrs by RT-PCR assay. As to conditions: FL-J6/JFH/JC1, Huh-7, 72 h. It is filed as functional, organism-based, Hepacivirus hominis. In short, it runs like this:
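Huh7.5 cells in DMEM with 10% inactivated FBS at 37 °C, 5% CO2, seeded at 3 × 10^4 cells/cm2. After 24 h they were infected (about 45 IU per cell) and given compound or solvent control at the same time. At 72 h, intracellular HCV RNA was measured against GAPDH by one-step RT-PCR (2ΔΔCT). EC50 was derived by the Reed and Muench method.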

Data set [1] can be described thus: Therapeutic index, ratio of CC50 for human Huh7.5 cells to EC50 for chimeric HCV FL-J6/JFH/JC1 infected in human Huh7.5 cells. In kind it is cell-based, Huh-7. As to conditions: read-out: Ratio CC50/EC50.
A short description of data set [2]: Cytotoxicity against human Huh7.5 cells. In kind it is cell-based, Huh-7. Summed up: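 Huh7.5 human liver cells grown in DMEM with 10% inactivated fetal bovine serum and 1% penicillin–streptomycin at 37 °C, 5% CO2.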

In ChEMBL document CHEMBL3739337, “Alkaloids with Different Carbon Units from Myrioneuron faberi” (J Nat Prod, 2015) one finds EC50, selectivity ratio and CC50 data, which are given here for six molecules.

Some results are limits rather than exact numbers.

In the case of `CCC[C@H](NC(=O)[C@@H]1[C@H]2CCC[C@H]2CN1C(=O)[C@@H](NC(=O)[C@@H](NC(=O)c1cnccn1)C1CCCCC1)C(C)(C)C)C(=O)C(=O)NC1CC1` [TELAPREVIR], in the data set on Hepatitis C virus, the EC50 came out at 0.129 µM. Also, the selectivity ratio in data set [1] was 371. Also, the CC50 in data set [2] stood at 47.8 µM.

As for `COC[C@@H]1CCCN2C[C@@H]3CCC[C@H]4CC(C=O)=CN([C@H]43)[C@@H]12`, in the data set with Hepatitis C virus, the EC50 was determined as 0.92 µM. Besides, the selectivity ratio in data set [1] was above 109. In data set [2], this molecule displayed a CC50 above 100 µM.

As to `O=C1CC[C@@H]2CCC[C@H]3CN4CCCC[C@H]4N1[C@H]23`, in the data set on Hepatitis C virus, the EC50 worked out at 30.6 µM. Further, the selectivity ratio in data set [1] is above 3.3. The CC50 in data set [2] was above 100 µM.

As for `C1C[C@H]2CCCN3[C@H]2[C@@H](C1)CN1CCCC[C@@H]13`, the EC50 with Hepatitis C virus is 7.35 µM. Also, the selectivity ratio in data set [1] turned out to be 13. This molecule gave a CC50 in data set [2] of 95.9 µM.

On to `O=C1CC[C@@H]2CCC[C@H]3CN4CCC[C@H](C[C@H]5CCCN6C[C@@H]7CCC[C@H]8CCC(=O)N([C@H]87)[C@H]56)[C@H]4N1[C@H]23`, for which the EC50 in the data set with Hepatitis C virus was determined as 10.5 µM. For the same molecule, the selectivity ratio in data set [1] is above 9.5. Besides, the CC50 in data set [2] is above 100 µM.

In the case of `O=CC1=CN2[C@@H]3[C@@H](CCC[C@H]3CN3CCCC[C@@H]32)C1`, the EC50 in the data set with Hepatitis C virus turned out to be 3.27 µM. Moreover, in data set [1], the selectivity ratio is above 30.6. The molecule also yielded a CC50 in data set [2] above 100 µM.
